Experimental data: PubChem BioAssay
Activity calls are given as the source filed them.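 The calls were made as follows, unless noted: active = inhibition of the reporter signal at or above 50%; inactive = inhibition below 50%.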

Columns and labels:
[1] = inhibitors of TNFa-induced NFkB p65 translocation, primary screen, imaging, HUVEC, MLSMR starter and 10KST1 sets (AID 438;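 active = inhibition above 20% together with a positive visual image hit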;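 also: compound added about 3h40 before a 20 min TNFalpha stimulation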;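 as to inhibition: signal is the nuclear over cytoplasmic p65 intensity ratio per well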); conditions: HUVEC TNFa-induced p65 nuclear translocation; cell count: measured here: nuclei count (cytotoxicity indicator), at 2.08 µM; inhibition: at 2 µM, stronger effect = higher value, 0% TNFa-plus-vehicle, 100% no-TNFa wells
[2] = inhibitors of mutant huntingtin aggregation, primary screen, imaging, exon1htt(103Q)mCFP cells, high-content imaging (AID 483;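 active = visual image review flags a hit and inhibition of aggregation exceeds 20%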;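 also: compound exposure lasted 3 days before fixation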;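 as to nuclei count: percent of the per-plate median nuclei count of sample wells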); conditions: exon1htt(103Q)mCFP cell line, aggregate imaging, at 2 µM; inhibition of aggregation: stronger effect = higher value; nuclei count: measured here: cell count, toxicity
[3] = inhibitors of E-selectin induction by TNFa, primary screen, imaging, HUVEC, immunofluorescence, MLSMR starter and 10KST1 sets (AID 487;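 active = visually confirmed hit in the image check and inhibition above 20%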;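 as to inhibition: signal is fraction of cell area covered by stained E-selectin grains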;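 as to nuclei count: 100% = median nuclei count of all wells on the same plate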); conditions: HUVEC TNFalpha-induced E-selectin immunofluorescence imaging, at 2 µM; inhibition: stronger effect = higher value; nuclei count: measured here: cell number, toxicity
[4] = molecular target: Voltage-gated potassium channel subunit beta-2 (Rattus norvegicus) (UniProt P62483); test: KvBeta enzyme negative modulators, primary screen, biochemical, NADPH fluorescence (AID 622;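 active = fluorescence slope higher than the sample average by over 3 SD, cut at about -0.22 in these data, passing the limit was not always enough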;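 also: slope of raw intensity against log time taken from 70 to 1610 s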); conditions: recombinant KvBeta, 4-cyanobenzaldehyde reduction, at 10 µM, stronger effect = higher value
Chain of Voltage-gated potassium channel subunit beta-2 (Rattus norvegicus) (P62483 whole entry, looked up): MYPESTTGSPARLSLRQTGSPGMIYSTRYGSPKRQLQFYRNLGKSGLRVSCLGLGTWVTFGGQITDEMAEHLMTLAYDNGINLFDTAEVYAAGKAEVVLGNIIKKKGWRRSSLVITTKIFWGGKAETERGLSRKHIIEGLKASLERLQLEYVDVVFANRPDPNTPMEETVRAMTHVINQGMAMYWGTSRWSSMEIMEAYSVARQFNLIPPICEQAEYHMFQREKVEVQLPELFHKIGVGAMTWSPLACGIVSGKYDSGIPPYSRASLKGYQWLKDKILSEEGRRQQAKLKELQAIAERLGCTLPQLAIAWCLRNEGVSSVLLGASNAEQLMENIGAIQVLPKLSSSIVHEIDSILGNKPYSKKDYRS

[5] = molecular target: Voltage-gated potassium channel subunit beta-2 (Rattus norvegicus) (UniProt P62483); test: KvBeta positive modulators, primary screen, biochemical, NADPH fluorescence (AID 623;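 active = NADPH fluorescence slope more negative than the mean of all samples by about 3 SD, 99.7% confidence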;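 also: fluorescence intensity change per second fitted from 20 to 320 s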); conditions: Recombinant KvBeta, NADPH fluorescence decrease slope, 10 min; at 10 µM; stronger effect = lower value
[6] = molecular target: Muscarinic acetylcholine receptor M4 (Homo sapiens) (UniProt P08173); test: compounds altering M4/GIRK thallium flux, either direction, primary screen, M4 allosteric agonist project, cell-based, HEK293 M4/GIRK, BTC-AM (AID 625;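 active = fluorescence slope after compound addition differing from the mean of all tested samples at 99.7% confidence, mostly higher but some lower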;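 also: thallium influx through GIRK channels coupled to M4 in HEK293 cells with BTC-AM dye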); conditions: at 10 µM, actives lie on both sides
Chain of Muscarinic acetylcholine receptor M4 (Homo sapiens) (P08173 whole entry, looked up): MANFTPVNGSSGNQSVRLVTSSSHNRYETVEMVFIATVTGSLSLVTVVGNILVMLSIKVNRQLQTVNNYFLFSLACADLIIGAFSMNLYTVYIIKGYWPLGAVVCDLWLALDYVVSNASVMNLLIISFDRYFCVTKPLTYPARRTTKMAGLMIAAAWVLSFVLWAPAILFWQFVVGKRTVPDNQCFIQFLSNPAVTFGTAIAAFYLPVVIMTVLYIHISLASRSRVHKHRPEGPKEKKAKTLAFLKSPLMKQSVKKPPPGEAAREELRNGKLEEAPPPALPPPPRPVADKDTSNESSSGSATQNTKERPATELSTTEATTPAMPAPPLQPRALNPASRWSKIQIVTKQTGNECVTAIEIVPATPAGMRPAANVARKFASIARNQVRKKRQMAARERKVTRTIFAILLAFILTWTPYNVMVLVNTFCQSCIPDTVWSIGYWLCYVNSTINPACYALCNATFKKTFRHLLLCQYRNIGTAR
Outline: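 Material: HEK293 cells with M4 receptor and GIRK channels; Times: cells overnight at 37 °C, BTC-AM loading 1 h, reads 2 min total; Technique: kinetic BTC-AM fluorescence sampled at 1 Hz, 10 s pre-addition baseline; Read-out basis: slope over 15–24 s of trace normalized to starting intensity; Controls: carbachol positive, DMSO negative.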

[7] = inhibitors of Sendai virus-induced IRF3 signaling, primary screen, TLR/RLR signaling modifier project, cell-based, Sendai virus stimulus, luciferase, 10K MLSCN set (AID 602276;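 active = inhibition at or above 50% at 10 µM; inactive = inhibition below 50%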;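 also: firefly luciferase from ISG56 promoter only with Renilla not read in this screen; 0% = Sendai virus plus DMSO and 100% = medium plus DMSO without virus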); conditions: HEK293 RL24 IRF3 luciferase reporter, at 10 µM, stronger effect = higher value
[8] = inhibitors of poly I:C-induced TLR3 signaling, primary screen, cell-based, poly I:C stimulus, luciferase, 10K MLSCN set (AID 602277); conditions: HEK293-TLR3 RL24 IRF3 luciferase reporter, at 10 µM, stronger effect = higher value
[9] = molecular target: Alpha-2C adrenergic receptor (Homo sapiens) (UniProt P18825); test: modulators of alpha2C/GIRK thallium flux, primary screen, cell-based, HEK293 alpha2C/GIRK1/2 (AID 624;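 active = fluorescence slope after compound addition differing from the mean of all screened samples at 99.7% confidence, in either direction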); conditions: thallium flux BTC fluorescence, at 10 µM, actives lie on both sides
Chain of Alpha-2C adrenergic receptor (Homo sapiens) (P18825 whole entry, looked up): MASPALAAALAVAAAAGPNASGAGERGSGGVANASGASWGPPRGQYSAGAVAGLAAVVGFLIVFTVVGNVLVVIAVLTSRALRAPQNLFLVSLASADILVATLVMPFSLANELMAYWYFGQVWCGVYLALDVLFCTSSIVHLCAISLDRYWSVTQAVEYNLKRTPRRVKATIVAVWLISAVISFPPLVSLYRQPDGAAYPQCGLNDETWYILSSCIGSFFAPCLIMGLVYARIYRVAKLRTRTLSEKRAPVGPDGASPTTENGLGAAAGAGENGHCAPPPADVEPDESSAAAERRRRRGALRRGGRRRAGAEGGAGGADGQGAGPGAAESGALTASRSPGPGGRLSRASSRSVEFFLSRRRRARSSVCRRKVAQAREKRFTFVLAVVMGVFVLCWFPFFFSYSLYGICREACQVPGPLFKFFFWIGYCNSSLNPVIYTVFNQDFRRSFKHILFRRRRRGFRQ

[10] = inhibitors of larval lipid processing in zebrafish, primary screen, whole organism, PED6 fluorescence, gall bladder and intestine (AID 686;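 active = a full or partial loss of lipid-probe fluorescence in the fish gall bladder, intestine or both, judged by eye; inactive = no fluorescence loss, or compound toxic to the fish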;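 also: larvae 5 to 7 days old with five fish per well; signal comes from phospholipase A2 cleavage of quenched PED6 carried via bile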); conditions: Zebrafish larvae PED6 lipid processing, fluorescence scoring; screened at 20 µM (by protocol)
Outline: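 Incubation: overnight exposure of larvae to compound plus PED6 / Test system: live zebrafish larvae aged 5-7 days, whole organism / Amount: 5 larvae per well / Read-out basis: visual per-well fluorescence inhibition score / Signal: visual fluorescence microscopy scoring of gall bladder, gut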

| Structure (SMILES) | cell count [1] | inhibition [1] | inhibition of aggregation [2] | nuclei count [2] | inhibition [3] | nuclei count [3] | fluorescence slope [4] | NADPH fluorescence slope [5] | fluorescence slope [6] | inhibition [7] | inhibition [8] | slope [9] | outcome [10] |
| --- | --- | --- | --- | --- | --- | --- | --- | --- | --- | --- | --- | --- | --- |
| CN1C(=O)CC(C(=O)Nc2ccc(F)cc2)SC1=Nc1ccc2c(c1)OCO2 (stereo not given) | 715 | -5.4% (inactive) | 11.5% (inactive) | 117% | -15.7% (inactive) | 118% | -0.269 (inactive) | -3.8e-05 (inactive) | 0.0044 (inactive) | 16.1% (inactive) | 4.96% (inactive) | – | – |
| CCOC(=O)CS(=O)(=O)c1nc(-c2ccccc2)cc(C(F)(F)F)n1 | 380 | 2.8% (inactive) | -12.2% (inactive) | 102% | -15.5% (inactive) | 116% | -0.462 (inactive) | -1.5e-05 (inactive) | 0.00498 (inactive) | 20.1% (inactive) | 32.7% (inactive) | – | – |
| CC(C)CN(CC(C)C)c1nc(N)c(C#N)c(CC#N)c1C#N | 326 | -7% (inactive) | 9% (inactive) | 102% | -60.7% (inactive) | 120% | -0.318 (inactive) | -5e-05 (inactive) | – | – | 62.5% (active) | 0.00502 (inactive) | inactive |
| COCCCNCC(=O)Nc1ccc(OC(F)(F)F)cc1 | 363 | 14.4% (inactive) | -4.3% (inactive) | 89.5% | – | 119% | -0.403 (inactive) | -4.5e-05 (inactive) | – | -4.19% (inactive) | -0.468% (inactive) | 0.00627 (inactive) | inactive |
| Cc1onc(-c2ccccc2Cl)c1C(=O)Nc1cccc(-c2cn3cccnc3n2)c1 | 369 | -10.3% (inactive) | 7.8% (inactive) | 100% | -4% (inactive) | 109% | -0.0447 (inactive) | -9.5e-06 (inactive) | 0.00573 (inactive) | 7.13% (inactive) | 1.48% (inactive) | – | – |
| O=C(Nc1ccc2c(c1)OCO2)c1nn(-c2ccccc2)c(=O)c2ccccc12 | 417 | 7.1% (inactive) | -7.3% (inactive) | 93.9% | – | 150% | -0.621 (inactive) | 2e-05 (inactive) | – | 13.5% (inactive) | 11.4% (inactive) | 0.00664 (inactive) | – |
| COc1ncnc2c1N=C1CC(C)(C)CC(N)=C1S2 | 309 | 0.8% (inactive) | -0.2% (inactive) | 115% | -16.2% (inactive) | 115% | -0.37 (inactive) | -3.5e-05 (inactive) | 0.00511 (inactive) | 13.3% (inactive) | 35% (inactive) | – | – |
| COc1cccc(Nc2nc(=O)[nH]nc2C)c1 | 372 | -0.7% (inactive) | -14.2% (inactive) | 106% | -23.9% (inactive) | 103% | -0.572 (inactive) | -4.1e-05 (inactive) | 0.00575 (inactive) | 16.9% (inactive) | 22.7% (inactive) | – | – |
| O=C(O)c1ccc(-n2nc(C(F)(F)F)c3c2-c2ccoc2CC3)cc1 | 609 | -5.9% (inactive) | 5.8% (inactive) | 96.1% | -24.4% (inactive) | 90.9% | -0.492 (inactive) | 2.6e-05 (inactive) | 0.00488 (inactive) | 3.92% (inactive) | -5.27% (inactive) | – | – |
| Cc1cc2cc(CNC(=O)c3ccc4c(c3)OCO4)ccc2[nH]1 | 442 | 2.9% (inactive) | 0.1% (inactive) | 106% | – | 150% | -0.503 (inactive) | -1.1e-05 (inactive) | – | -10.5% (inactive) | -25.2% (inactive) | 0.00502 (inactive) | – |
| CC(NO)C(C)(C)NO (stereo not given) | 331 | 4.4% (inactive) | -7.5% (inactive) | 101% | -18.8% (inactive) | 126% | -0.493 (inactive) | 9e-05 (inactive) | 0.00819 (inactive) | 3.35% (inactive) | 10.7% (inactive) | – | – |
| Cc1nc(SCC(=O)NCc2ccco2)c2c(C)c(C)sc2n1 | 709 | -4% (inactive) | 15.2% (inactive) | 85.7% | -4.2% (inactive) | 112% | -0.558 (inactive) | -3.9e-05 (inactive) | 0.00596 (inactive) | 17.4% (inactive) | 17.9% (inactive) | – | – |
| Cc1nc(SCC(=O)Nc2ccccc2C(F)(F)F)c2c(=O)n(C)c(=O)n(C)c2n1 | 414 | -4.7% (inactive) | 1.1% (inactive) | 120% | -111% (inactive) | 121% | -0.447 (inactive) | 8.7e-05 (inactive) | 0.0097 (inactive) | 7.4% (inactive) | 13.5% (inactive) | – | – |
| COc1ccccc1N1CCN(C(=O)CCNS(=O)(=O)c2ccc3c(c2)CCC(=O)N3)CC1 | 556 | -18.8% (inactive) | -1.4% (inactive) | 123% | -31.1% (inactive) | 102% | -0.39 (inactive) | -1.7e-05 (inactive) | 0.00579 (inactive) | 5.92% (inactive) | 13.8% (inactive) | – | – |
| CCOC(=O)c1[nH]c2ccc(C)cc2c1N=C(C)N(C)C | 579 | 5.2% (inactive) | -6.9% (inactive) | 100% | -27.2% (inactive) | 108% | -0.563 (inactive) | -6e-05 (inactive) | 0.00488 (inactive) | 20.7% (inactive) | 21.2% (inactive) | – | – |
| COc1ccc(-c2cc3nc4n(c(=O)c3s2)CCC4)cc1 | 433 | 3% (inactive) | 4.8% (inactive) | 88.6% | -96.4% (inactive) | 139% | -0.467 (inactive) | -3.4e-05 (inactive) | 0.0055 (inactive) | 12.2% (inactive) | -34.7% (inactive) | – | – |
| COc1nc(OC)nc(N2CCC(NC(=O)C(Cc3ccc(C(C)C)cc3)NC(C)=O)CC2)n1 (stereo not given) | 800 | -5.5% (inactive) | -37.6% (inactive) | 119% | -10.4% (inactive) | 130% | -0.486 (inactive) | -4.2e-05 (inactive) | 0.00515 (inactive) | 12.2% (inactive) | 11.8% (inactive) | – | – |
